ChEMBL document CHEMBL2046356, “Synthesis and evaluation of a set of para-substituted 4-phenylpiperidines and 4-phenylpiperazines as monoamine oxidase (MAO) inhibitors” (J Med Chem, 2012)
Active and inactive are the calls of the source. The rule behind the calls is not given here.

Key:
[1] = biological target: T1, Amine oxidase [flavin-containing] A (Rattus norvegicus, UniProt P21396); assay: Displacement of [3H]-Ro 41-1049 from MAO-A receptor in rat cerebral cortex; format: tissue-based
T1 sequence (P21396 whole entry): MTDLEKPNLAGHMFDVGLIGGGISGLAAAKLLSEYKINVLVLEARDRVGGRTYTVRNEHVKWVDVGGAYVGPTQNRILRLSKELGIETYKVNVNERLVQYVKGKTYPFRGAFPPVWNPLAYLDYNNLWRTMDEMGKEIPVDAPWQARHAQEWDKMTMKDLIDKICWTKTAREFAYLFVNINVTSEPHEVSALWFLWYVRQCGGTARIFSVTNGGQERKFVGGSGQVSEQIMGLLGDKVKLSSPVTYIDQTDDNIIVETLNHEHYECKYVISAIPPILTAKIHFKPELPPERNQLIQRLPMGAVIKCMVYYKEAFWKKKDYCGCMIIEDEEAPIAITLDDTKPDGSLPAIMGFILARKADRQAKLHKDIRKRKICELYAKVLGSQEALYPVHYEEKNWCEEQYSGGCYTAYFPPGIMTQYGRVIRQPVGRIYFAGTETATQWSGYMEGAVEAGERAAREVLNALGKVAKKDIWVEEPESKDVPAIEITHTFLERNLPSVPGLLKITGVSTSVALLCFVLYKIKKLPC

[2] = test system: Rattus norvegicus; assay: Decrease in DOPAC level in Sprague-Dawley rat striatum at 100 umol/kg, sc measured after 1 hr compound administration; format: functional; parameters: scale not given: the % may be the effect or the level left
In short: (§1)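 Compounds were given to freely moving rats. Brain tissue was taken post-mortem, and striatal levels of each monoamine and its metabolites were quantified.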

[3] = test system: Rattus norvegicus; assay: Increase in 3-MT level in Sprague-Dawley rat striatum at 100 umol/kg, sc measured after 1 hr compound administration; format: functional; in short: as §1
[4] = biological target: T2, Amine oxidase [flavin-containing] B (Rattus norvegicus, UniProt P19643); assay: Displacement of [3H]-Ro 16-6491 from MAO-B receptor in rat cerebral cortex; format: tissue-based
T2 sequence (P19643 whole entry): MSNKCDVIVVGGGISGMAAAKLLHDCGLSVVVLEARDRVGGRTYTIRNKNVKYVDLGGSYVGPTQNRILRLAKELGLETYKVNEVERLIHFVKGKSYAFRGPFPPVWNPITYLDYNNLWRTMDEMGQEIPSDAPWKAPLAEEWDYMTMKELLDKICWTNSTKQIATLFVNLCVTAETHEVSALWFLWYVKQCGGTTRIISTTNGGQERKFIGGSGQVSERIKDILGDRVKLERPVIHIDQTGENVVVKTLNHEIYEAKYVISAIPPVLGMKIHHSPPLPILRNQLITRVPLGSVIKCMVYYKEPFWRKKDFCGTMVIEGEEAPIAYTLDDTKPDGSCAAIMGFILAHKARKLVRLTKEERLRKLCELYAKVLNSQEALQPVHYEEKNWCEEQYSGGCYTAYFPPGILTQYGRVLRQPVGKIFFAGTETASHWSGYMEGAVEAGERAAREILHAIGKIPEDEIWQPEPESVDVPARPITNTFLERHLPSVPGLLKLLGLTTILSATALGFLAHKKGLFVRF

[5] = test system: Rattus norvegicus; assay: Decrease in DOPAC level in Sprague-Dawley rat brain at 50 umol/kg, sc measured by microdialysis; format: functional, organism-based
[6] = test system: Rattus norvegicus; assay: Increase in 3-MT level in Sprague-Dawley rat brain at 50 umol/kg, sc measured by microdialysis; format: functional, organism-based
[7] = test system: Rattus norvegicus; assay: Decrease in homovanillic acid level in Sprague-Dawley rat brain at 50 umol/kg, sc measured by microdialysis; format: functional, organism-based
[8] = test system: Rattus norvegicus; assay: Decrease in DOPAC level in Sprague-Dawley rat striatum at 5.3 umol/kg, sc measured after 1 hr compound administration; format: functional; parameters: scale not given: the % may be the effect or the level left; in short: as §1
[9] = test system: Rattus norvegicus; assay: Decrease in DOPAC level in Sprague-Dawley rat striatum at 53 umol/kg, sc measured after 1 hr compound administration; format: functional; parameters: scale not given: the % may be the effect or the level left; in short: as §1
[10] = test system: Rattus norvegicus; assay: Increase in 3-MT level in Sprague-Dawley rat striatum at 5.3 umol/kg, sc measured after 1 hr compound administration; format: functional; in short: as §1
[11] = test system: Rattus norvegicus; assay: Increase in 3-MT level in Sprague-Dawley rat striatum at 53 umol/kg, sc measured after 1 hr compound administration; format: functional; in short: as §1
[12] = test system: Rattus norvegicus; assay: Decrease in DOPAC level in Sprague-Dawley rat striatum at 37 umol/kg, sc measured after 1 hr compound administration; format: functional; parameters: scale not given: the % may be the effect or the level left
In short: (§2)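 Unrestrained rats were dosed, and post-mortem striatal brain tissue was then analysed. Each monoamine and its metabolites (DOPAC, 3-MT) were quantified in the tissue.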

[13] = test system: Rattus norvegicus; assay: Increase in 3-MT level in Sprague-Dawley rat striatum at 37 umol/kg, sc measured after 1 hr compound administration; format: functional; in short: as §2

SMILES	Ki [1] [µM]	Activity [2] [%]	Activity [3] [%]	Ki [4] [µM]	also measured
CCCN1CCC(c2ccccc2)CC1	9.77	130	100	–	–
CCCN1CCN(c2ccc(OC)cc2)CC1	1.41	71	135	589	–
CCCCOc1ccc(C2CCN(CCC)CC2)cc1	0.372	40	150	1.58	Activity [5]: Active; Activity [6]: Active; Activity [7]: Active
CCCN1CCN(c2ccccc2)CC1	46.8	180	100	–	–
CCCN1CCC(c2ccc(N3CCOCC3)cc2)CC1	1.2	38	160	12.9	–
C#CCN(C)[C@H](C)Cc1ccccc1 [SELEGILINE]	–	–	–	–	Activity [8]: 83%; Activity [9]: 37%; Activity [10]: 110%; Activity [11]: 145%
CCCN1CCN(c2ccc(OS(=O)(=O)C(F)(F)F)cc2)CC1	17	121	120	0.0331	–
CCCN1CCC(c2ccc(C#N)cc2)CC1	93.3	105	115	589	–
CCCN1CCC(c2ccc(OC)cc2)CC1	0.24	22	260	219	–
O=C(NCCN1CCOCC1)c1ccc(Cl)cc1 [MOCLOBEMIDE]	–	–	–	> 100	Activity [12]: 18%; Activity [13]: 400%
CCCN1CCC(c2ccc(Cl)cc2)CC1	1.51	68	130	38	–
CCCN1CCC(c2ccc(C(F)(F)F)cc2)CC1	6.92	86	100	12.9	–
CCCN1CCC(c2ccc(S(C)(=O)=O)cc2)CC1	589	100	100	589	–
